Laboratory results taken from ChEMBL document CHEMBL5058577, “EUbOPEN Chemogenomics Library 2 (Multiplex)” (2022).

Tested on: HEK-293T
Assay: Multiplex assay against HEK293T
Assay type: toxicity, cell-based
Settings: human
Summary of the method: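 Live cells carried four stains from seeding: Hoechst33342, BioTracker Green Microtubule Cytoskeleton Dye, MitoTracker Red and Annexin V Alexa Fluor 680. They were imaged on a CQ1 microscope at 37°C and 5% CO2 after compound addition. Using CellPathfinder machine-learning gating, cells were split into Hoechst high-intensity objects or normal cells, normal cells into healthy, pyknosed or fragmented nuclei, and pyknosed cells into mitotic or apoptotic; tubulin, mitochondrial-mass and membrane-permeability phenotypes are per cents of healthy-nucleus cells.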

[1] = 12 h, 1 µM, compound concentration 1 uM, replicate 1
[2] = 12 h, 1 µM, compound concentration 1 uM, replicate 2
[3] = 12 h, 10 µM, compound concentration 10 uM, replicate 1
[4] = 12 h, 10 µM, compound concentration 10 uM, replicate 2
[5] = 24 h, 1 µM, compound concentration 1 uM, replicate 1
[6] = 24 h, 1 µM, compound concentration 1 uM, replicate 2
[7] = 24 h, 10 µM, compound concentration 10 uM, replicate 1
[8] = 24 h, 10 µM, compound concentration 10 uM, replicate 2
[9] = 48 h, 1 µM, compound concentration 1 uM, replicate 1
[10] = 48 h, 1 µM, compound concentration 1 uM, replicate 2
[11] = 48 h, 10 µM, compound concentration 10 uM, replicate 1
[12] = 48 h, 10 µM, compound concentration 10 uM, replicate 2

## CCCCC[C@H](O)/C=C/[C@H]1[C@H](O)CC(=O)[C@@H]1CCCCCCC(=O)O [ALPROSTADIL]
[1]
  Population Apoptotic (%): 35%
  Population Fragmented Nuclei (%): 7%
  Population Healthy Nuclei (%): 79%
  Population Hoechst High Intensity Objects (%): 7%
  Population Membrane Permeable-Phenotype (%): 0%
  Population Mitochondria Different-Phenotype (%): 42%
  Population Mitotic Cells (%): 64%
  Population Normal (%): 92%
  Population Pyknosed Nuclei (%): 13%
  Population Tubulin-Different-Phenotype (%): 28%
  Total Cell Count: 471
[2]
  Population Apoptotic (%): 50%
  Population Fragmented Nuclei (%): 6%
  Population Healthy Nuclei (%): 80%
  Population Hoechst High Intensity Objects (%): 6%
  Population Mitochondria Different-Phenotype (%): 55%
  Population Mitotic Cells (%): 49%
  Population Normal (%): 93%
  Population Tubulin-Different-Phenotype (%): 18%
  Total Cell Count: 392
[3]
  Population Apoptotic (%): 33%
  Population Fragmented Nuclei (%): 7%
  Population Healthy Nuclei (%): 78%
  Population Hoechst High Intensity Objects (%): 6%
  Population Membrane Permeable-Phenotype (%): 1%
  Population Mitochondria Different-Phenotype (%): 48%
  Population Mitotic Cells (%): 66%
  Population Normal (%): 93%
  Population Pyknosed Nuclei (%): 14%
  Population Tubulin-Different-Phenotype (%): 33%
  Total Cell Count: 318
[4]
  Population Healthy Nuclei (%): 75%
  Population Hoechst High Intensity Objects (%): 9%
  Population Membrane Permeable-Phenotype (%): 0%
  Population Mitochondria Different-Phenotype (%): 64%
  Population Normal (%): 90%
  Population Pyknosed Nuclei (%): 17%
  Population Tubulin-Different-Phenotype (%): 30%
  Total Cell Count: 309
[5]
  Population Apoptotic (%): 35%
  Population Fragmented Nuclei (%): 9%
  Population Healthy Nuclei (%): 79%
  Population Hoechst High Intensity Objects (%): 3%
  Population Membrane Permeable-Phenotype (%): 1%
  Population Mitochondria Different-Phenotype (%): 22%
  Population Mitotic Cells (%): 64%
  Population Normal (%): 96%
  Population Pyknosed Nuclei (%): 10%
  Population Tubulin-Different-Phenotype (%): 15%
  Total Cell Count: 605
[6]
  Population Apoptotic (%): 34%
  Population Fragmented Nuclei (%): 6%
  Population Healthy Nuclei (%): 85%
  Population Hoechst High Intensity Objects (%): 4%
  Population Membrane Permeable-Phenotype (%): 0%
  Population Mitochondria Different-Phenotype (%): 35%
  Population Mitotic Cells (%): 65%
  Population Normal (%): 95%
  Population Pyknosed Nuclei (%): 8%
  Population Tubulin-Different-Phenotype (%): 14%
  Total Cell Count: 526
[7]
  Population Apoptotic (%): 32%
  Population Fragmented Nuclei (%): 11%
  Population Healthy Nuclei (%): 76%
  Population Hoechst High Intensity Objects (%): 2%
  Population Membrane Permeable-Phenotype (%): 0%
  Population Mitochondria Different-Phenotype (%): 26%
  Population Mitotic Cells (%): 67%
  Population Normal (%): 97%
  Population Pyknosed Nuclei (%): 12%
  Population Tubulin-Different-Phenotype (%): 23%
  Total Cell Count: 439
[8]
  Population Apoptotic (%): 36%
  Population Fragmented Nuclei (%): 7%
  Population Healthy Nuclei (%): 79%
  Population Hoechst High Intensity Objects (%): 8%
  Population Mitochondria Different-Phenotype (%): 50%
  Population Mitotic Cells (%): 63%
  Population Normal (%): 91%
  Population Tubulin-Different-Phenotype (%): 22%
  Total Cell Count: 345
[9]
  Population Apoptotic (%): 32%
  Population Fragmented Nuclei (%): 13%
  Population Healthy Nuclei (%): 79%
  Population Hoechst High Intensity Objects (%): 2%
  Population Membrane Permeable-Phenotype (%): 2%
  Population Mitochondria Different-Phenotype (%): 12%
  Population Mitotic Cells (%): 67%
  Population Normal (%): 97%
  Population Pyknosed Nuclei (%): 7%
  Population Tubulin-Different-Phenotype (%): 11%
  Total Cell Count: 1005
[10]
  Population Apoptotic (%): 13%
  Population Fragmented Nuclei (%): 16%
  Population Healthy Nuclei (%): 77%
  Population Hoechst High Intensity Objects (%): 3%
  Population Membrane Permeable-Phenotype (%): 0%
  Population Mitochondria Different-Phenotype (%): 21%
  Population Mitotic Cells (%): 86%
  Population Normal (%): 96%
  Population Pyknosed Nuclei (%): 6%
  Population Tubulin-Different-Phenotype (%): 12%
  Total Cell Count: 714
[11]
  Population Apoptotic (%): 25%
  Population Fragmented Nuclei (%): 15%
  Population Healthy Nuclei (%): 76%
  Population Hoechst High Intensity Objects (%): 2%
  Population Membrane Permeable-Phenotype (%): 1%
  Population Mitochondria Different-Phenotype (%): 17%
  Population Mitotic Cells (%): 75%
  Population Normal (%): 97%
  Population Pyknosed Nuclei (%): 7%
  Population Tubulin-Different-Phenotype (%): 15%
  Total Cell Count: 685
[12]
  Population Apoptotic (%): 20%
  Population Fragmented Nuclei (%): 14%
  Population Healthy Nuclei (%): 79%
  Population Membrane Permeable-Phenotype (%): 0%
  Population Mitochondria Different-Phenotype (%): 30%
  Population Mitotic Cells (%): 80%
  Population Pyknosed Nuclei (%): 6%
  Population Tubulin-Different-Phenotype (%): 14%
  Total Cell Count: 537

## OCCCNc1cc(-c2ccnc(Nc3cccc(Cl)c3)n2)ccn1
[1]
  Population Apoptotic (%): 66%
  Population Fragmented Nuclei (%): 9%
  Population Healthy Nuclei (%): 66%
  Population Hoechst High Intensity Objects (%): 14%
  Population Membrane Permeable-Phenotype (%): 0%
  Population Mitochondria Different-Phenotype (%): 82%
  Population Mitotic Cells (%): 33%
  Population Normal (%): 85%
  Population Pyknosed Nuclei (%): 24%
  Population Tubulin-Different-Phenotype (%): 75%
  Total Cell Count: 204
[2]
  Population Apoptotic (%): 65%
  Population Fragmented Nuclei (%): 8%
  Population Healthy Nuclei (%): 74%
  Population Hoechst High Intensity Objects (%): 11%
  Population Mitochondria Different-Phenotype (%): 88%
  Population Mitotic Cells (%): 34%
  Population Normal (%): 88%
  Population Pyknosed Nuclei (%): 16%
  Population Tubulin-Different-Phenotype (%): 57%
  Total Cell Count: 173
[3]
  Population Apoptotic (%): 78%
  Population Fragmented Nuclei (%): 14%
  Population Healthy Nuclei (%): 55%
  Population Hoechst High Intensity Objects (%): 30%
  Population Membrane Permeable-Phenotype (%): 1%
  Population Mitochondria Different-Phenotype (%): 83%
  Population Mitotic Cells (%): 21%
  Population Normal (%): 69%
  Population Pyknosed Nuclei (%): 30%
  Population Tubulin-Different-Phenotype (%): 80%
  Total Cell Count: 249
[4]
  Population Apoptotic (%): 75%
  Population Healthy Nuclei (%): 67%
  Population Hoechst High Intensity Objects (%): 41%
  Population Membrane Permeable-Phenotype (%): 10%
  Population Mitochondria Different-Phenotype (%): 85%
  Population Mitotic Cells (%): 25%
  Population Normal (%): 58%
  Population Pyknosed Nuclei (%): 18%
  Population Tubulin-Different-Phenotype (%): 72%
  Total Cell Count: 224
[5]
  Population Apoptotic (%): 91%
  Population Fragmented Nuclei (%): 10%
  Population Healthy Nuclei (%): 66%
  Population Hoechst High Intensity Objects (%): 14%
  Population Membrane Permeable-Phenotype (%): 0%
  Population Mitochondria Different-Phenotype (%): 80%
  Population Mitotic Cells (%): 8%
  Population Normal (%): 85%
  Population Pyknosed Nuclei (%): 22%
  Population Tubulin-Different-Phenotype (%): 61%
  Total Cell Count: 228
[6]
  Population Apoptotic (%): 77%
  Population Fragmented Nuclei (%): 13%
  Population Healthy Nuclei (%): 76%
  Population Hoechst High Intensity Objects (%): 15%
  Population Mitochondria Different-Phenotype (%): 86%
  Population Mitotic Cells (%): 22%
  Population Normal (%): 84%
  Population Pyknosed Nuclei (%): 10%
  Total Cell Count: 202
[7]
  Population Apoptotic (%): 71%
  Population Fragmented Nuclei (%): 16%
  Population Healthy Nuclei (%): 44%
  Population Hoechst High Intensity Objects (%): 41%
  Population Membrane Permeable-Phenotype (%): 0%
  Population Mitochondria Different-Phenotype (%): 85%
  Population Mitotic Cells (%): 28%
  Population Normal (%): 58%
  Population Pyknosed Nuclei (%): 38%
  Population Tubulin-Different-Phenotype (%): 88%
  Total Cell Count: 237
[8]
  Population Apoptotic (%): 78%
  Population Fragmented Nuclei (%): 15%
  Population Healthy Nuclei (%): 54%
  Population Hoechst High Intensity Objects (%): 45%
  Population Membrane Permeable-Phenotype (%): 3%
  Population Mitochondria Different-Phenotype (%): 91%
  Population Mitotic Cells (%): 21%
  Population Normal (%): 54%
  Population Pyknosed Nuclei (%): 29%
  Population Tubulin-Different-Phenotype (%): 82%
  Total Cell Count: 207
[9]
  Population Apoptotic (%): 82%
  Population Fragmented Nuclei (%): 12%
  Population Healthy Nuclei (%): 51%
  Population Hoechst High Intensity Objects (%): 18%
  Population Membrane Permeable-Phenotype (%): 1%
  Population Mitochondria Different-Phenotype (%): 88%
  Population Mitotic Cells (%): 17%
  Population Normal (%): 81%
  Population Pyknosed Nuclei (%): 35%
  Population Tubulin-Different-Phenotype (%): 68%
  Total Cell Count: 232
[10]
  Population Apoptotic (%): 61%
  Population Fragmented Nuclei (%): 17%
  Population Healthy Nuclei (%): 65%
  Population Hoechst High Intensity Objects (%): 21%
  Population Membrane Permeable-Phenotype (%): 0%
  Population Mitochondria Different-Phenotype (%): 84%
  Population Mitotic Cells (%): 38%
  Population Normal (%): 78%
  Population Pyknosed Nuclei (%): 17%
  Population Tubulin-Different-Phenotype (%): 59%
  Total Cell Count: 193
[11]
  Population Apoptotic (%): 71%
  Population Fragmented Nuclei (%): 16%
  Population Healthy Nuclei (%): 46%
  Population Hoechst High Intensity Objects (%): 57%
  Population Membrane Permeable-Phenotype (%): 1%
  Population Mitochondria Different-Phenotype (%): 78%
  Population Mitotic Cells (%): 28%
  Population Normal (%): 42%
  Population Pyknosed Nuclei (%): 37%
  Population Tubulin-Different-Phenotype (%): 76%
  Total Cell Count: 262
[12]
  Population Apoptotic (%): 83%
  Population Fragmented Nuclei (%): 25%
  Population Hoechst High Intensity Objects (%): 56%
  Population Membrane Permeable-Phenotype (%): 8%
  Population Mitochondria Different-Phenotype (%): 85%
  Population Mitotic Cells (%): 16%
  Population Normal (%): 43%
  Population Pyknosed Nuclei (%): 28%
  Population Tubulin-Different-Phenotype (%): 79%
  Total Cell Count: 238
